Test [1] concerns Escherichia coli. Put plainly: Antibacterial activity against Escherichia coli O157 at 100 ug/ml after 24 hrs by paper disc diffusion technique. It counts as functional. To be noted: O157, 24 h, read-out: IZ. For orientation: Agar diffusion results depend on both activity and mobility in agar.
Test [2] has as its system Escherichia coli. Put plainly: Antibacterial activity against Escherichia coli O157 after 24 hrs by agar streak dilution method. Type of test: functional. The settings on record: O157, 24 h.
The test system of test [3] is Salmonella typhimurium. Put plainly: Antibacterial activity against Salmonella Typhimurium at 100 ug/ml after 24 hrs by paper disc diffusion technique. It counts as functional, Salmonella enterica subsp. enterica serovar Typhimurium. To be noted: Salmonella enterica, read-out: IZ. The gist of the method:
(§1)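 Paper disc diffusion on Mueller Hinton agar, autoclaved at 120 °C for 30 min. Medium at 40–50 °C was seeded at 1 ml/100 ml with a 10^5 cfu/ml suspension matched to 0.9 McFarland. It was poured 3–4 mm deep, and discs with compound in DMSO were laid on it. Plates were pre-incubated 1 h at room temperature, then 37 °C for 24 h. The inhibition zone was measured.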

In test [4] the test system is Salmonella typhimurium. Put plainly: Antibacterial activity against Salmonella Typhimurium after 24 hrs by agar streak dilution method. Type of test: functional, Salmonella enterica subsp. enterica serovar Typhimurium. The settings on record: Salmonella enterica. The gist of the method:
(§2)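 Agar streak dilution on Mueller Hinton agar. Compound stock in DMSO was added in graded amounts to molten sterile agar at 40–50 °C. This was poured 3–4 mm deep and left to solidify. Bacterial suspension of about 10^5 cfu/ml was applied to the serially diluted plates. Plates were incubated at 37 °C for 24 h to read the MIC. Strains were food-poisoning isolates from animal byproducts.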

Test [5] has as its system Listeria monocytogenes. Put plainly: Antibacterial activity against Listeria monocytogenes at 100 ug/ml after 24 hrs by paper disc diffusion technique. Type of test: functional. To be noted: read-out: IZ. In short, it runs like this: as §1
Test [6] relates to Listeria monocytogenes. Put plainly: Antibacterial activity against Listeria monocytogenes after 24 hrs by agar streak dilution method. It counts as functional. The gist of the method:
as §2

Test [7] concerns Staphylococcus aureus. Put plainly: Antibacterial activity against Staphylococcus aureus at 100 ug/ml after 24 hrs by paper disc diffusion technique. Type of test: functional. The settings on record: read-out: IZ. In short, it runs like this:
as §1

Test [8] has as its system Staphylococcus aureus. Put plainly: Antibacterial activity against Staphylococcus aureus after 24 hrs by agar streak dilution method. Type of test: functional. The gist of the method: as §2
Test [9] deals with Pseudomonas aeruginosa. Put plainly: Antibacterial activity against Pseudomonas aeruginosa at 100 ug/ml after 24 hrs by paper disc diffusion technique. The settings on record: read-out: IZ. It counts as functional. In short, it runs like this: as §1
The subject of test [10] is Pseudomonas aeruginosa. Put plainly: Antibacterial activity against Pseudomonas aeruginosa after 24 hrs by agar streak dilution method. Type of test: functional. The gist of the method: as §2
For test [11], the system named is Bacillus cereus. Put plainly: Antibacterial activity against Bacillus cereus at 100 ug/ml after 24 hrs by paper disc diffusion technique. It counts as functional. To be noted: read-out: IZ. The gist of the method:
as §1

Test [12] relates to Bacillus cereus. Put plainly: Antibacterial activity against Bacillus cereus after 24 hrs by agar streak dilution method. Type of test: functional. The gist of the method: as §2
For test [13], the system named is Candida albicans. Put plainly: Antifungal activity against Candida albicans at 100 ug/ml after 48 hrs by paper disc diffusion technique. It counts as functional. The gist of the method:
(§3)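 Paper disc diffusion on Sabouraud dextrose agar, autoclaved at 120 °C for 30 min. Medium at 40–50 °C was seeded at 1 ml/100 ml with a 10^5 cfu/ml fungal suspension matched to 0.9 McFarland. It was poured 3–4 mm deep, and compound discs in DMSO were applied. Plates were pre-incubated 1 h at room temperature, then 28 °C for 48 h. The inhibition zone was recorded.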

Test [14] deals with Aspergillus flavus. Put plainly: Antifungal activity against Aspergillus flavus at 100 ug/ml after 48 hrs by paper disc diffusion technique. Type of test: functional. To be noted: read-out: IZ. In short, it runs like this: as §3
The test system of test [15] is Aspergillus flavus. Put plainly: Antifungal activity against Aspergillus flavus after 48 hrs by agar streak dilution method. Type of test: functional. The gist of the method:
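Fungal MIC by agar streak dilution on Sabouraud dextrose agar. Compound stock in DMSO was added in graded amounts to molten sterile medium at 40–50 °C. This was poured 3–4 mm deep and left to solidify. Fungal suspension of about 10^5 cfu/ml was applied to the serially diluted plates. Plates were incubated at 37 °C for 48 h.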

Values after ≈ are worked out from the molar mass of the structure shown. Active and inactive are the calls of the source. The calls are words filed in the database; no cut-off is given here.

For `O=C(NN1C(=O)CCC1=O)c1ccc(-n2c(-c3ccccc3)nc3c(Br)cc(Br)cc3c2=O)cc1`, the zone of inhibition at 100 µg/mL worked out at 9 mm in test [1]; 18 mm in test [3]; 12 mm in test [5]; 9 mm in test [7]; 11 mm in [9]; 9 mm in test [11]. In test [14], the zone of inhibition at 100 µg/mL worked out at 17 mm. Moreover, the MIC in test [2] was more than 50 mg/L; in [4], 1.7 mg/L (≈ 2.85 µM); in test [6], 50 mg/L (≈ 83.9 µM); in test [8], more than 50 mg/L; in test [10], more than 50 mg/L; in test [12], more than 50 mg/L. In [15], the MIC came to 3.5 mg/L (≈ 5.87 µM). Also, in test [13], the “inhibition zone (IZ)” value is “inactive”.
In the case of `COc1ccc(/C=N/NC(=O)c2ccc(-n3c(-c4ccccc4)nc4c(Br)cc(Br)cc4c3=O)cc2)cc1`, the zone of inhibition at 100 µg/mL in test [1] was found to be 8 mm; in [3], 10 mm; in test [5] it was 12 mm; in test [7] it was 11 mm; in [9], 11 mm; in test [11], 13 mm. In test [14], the zone of inhibition at 100 µg/mL amounted to 11 mm. Moreover, the MIC in [2] is more than 50 mg/L; in [4] it was more than 50 mg/L; in [6] it was 50 mg/L (≈ 79.1 µM); in [8], 50 mg/L (≈ 79.1 µM); in test [10], more than 50 mg/L; in test [12] it was 35.5 mg/L (≈ 56.1 µM). The same molecule showed an MIC in test [15] of 25 mg/L (≈ 39.5 µM). Also, the “inhibition zone (IZ)” value in test [13] was “inactive”.
Regarding `CC(=O)NNC(=O)c1ccc(-n2c(-c3ccccc3)nc3c(Br)cc(Br)cc3c2=O)cc1`, the zone of inhibition at 100 µg/mL in test [1] worked out at 9 mm; in test [3], 14 mm; in [5], 14 mm; in test [7], 11 mm; in test [9] it was 13 mm; in test [11], 9 mm. In addition, the zone of inhibition at 100 µg/mL in test [14] is 22 mm. For the same molecule, the MIC in test [2] is more than 50 mg/L; in [4], 30 mg/L (≈ 53.9 µM); in test [6], 35 mg/L (≈ 62.9 µM); in test [8] it was 40 mg/L (≈ 71.9 µM); in test [10] it was 25 mg/L (≈ 44.9 µM); in [12] it was more than 50 mg/L. The minimum inhibitory concentration (MIC) in [15] was determined as 1.2 mg/L (≈ 2.16 µM). Further, the “inhibition zone (IZ)” value in [13] was “inactive”.
For the molecule `O=C(N/N=C/c1ccc(Cl)cc1)c1ccc(-n2c(-c3ccccc3)nc3c(Br)cc(Br)cc3c2=O)cc1`, the zone of inhibition at 100 µg/mL was 12 mm in test [1]; 10 mm in [3]; 14 mm in test [5]; 12 mm in [7]; 12 mm in test [9]; 16 mm in test [11]. The zone of inhibition at 100 µg/mL in [14] came out at 16 mm. Moreover, the MIC in test [2] is 20 mg/L (≈ 31.4 µM); in [4] it was more than 50 mg/L; in test [6] it was 30 mg/L (≈ 47.1 µM); in [8] it was 25 mg/L (≈ 39.3 µM); in test [10], 20 mg/L (≈ 31.4 µM); in test [12] it was 5.5 mg/L (≈ 8.64 µM). The molecule also showed an MIC in [15] of 12.5 mg/L (≈ 19.6 µM). For the same molecule, the “inhibition zone (IZ)” value in test [13] is “inactive”.
Take `O=C(O)c1cn(C2CC2)c2cc(N3CCNCC3)c(F)cc2c1=O` [CIPROFLOXACIN]: the zone of inhibition at 100 µg/mL in test [1] came out at 18 mm; in test [3], 20 mm; in test [5], 17 mm; in test [7], 18 mm; in [9], 19 mm; in test [11], 20 mm. The MIC in test [4] is 0.39 mg/L (≈ 1.18 µM); in [6], 1.56 mg/L (≈ 4.71 µM); in test [8], 1.56 mg/L (≈ 4.71 µM); in [10] it was 0.78 mg/L (≈ 2.35 µM); in test [12], 0.39 mg/L (≈ 1.18 µM).

The term MIC denotes the lowest concentration found to suppress growth. A high value points to weaker potency.

The record behind these values is ChEMBL document CHEMBL1208666, “Novel 6,8-dibromo-4(3H)quinazolinone derivatives of anti-bacterial and anti-fungal activities” (2010).
